Source: ChEMBL document CHEMBL3751842, “Novel triazolothiadiazines act as potent anticancer agents in liver cancer cells through Akt and ASK-1 proteins” (Bioorg Med Chem, 2016)

Legend:
MCF7 = experiment: Cytotoxicity against human MCF7 cells assessed as growth inhibition after 72 hrs by sulforhodamine B assay; type: functional, cell-based
Summary of the method: (§1)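 Cells were grown at 37°C, 5% CO2 in DMEM with 10% FBS. They were seeded at 1000–3000 cells/well, grown 24 h, then exposed to compound at 2.5–40 µM for 72 h. Cells were fixed in 10% TCA for 1 h at 4°C, stained with 0.4% SRB in 1% acetic acid for 10 min, and the dye solubilized in 10 mM Tris. Absorbance was read at 515 nm; runs were in triplicate; IC50 was calculated, with fits of R2 0.8–1 accepted.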

[1] = Cytotoxicity against human HCT116 cells assessed as growth inhibition after 72 hrs by sulforhodamine B assay; type: functional, cell-based, HCT-116; summary of the method: as §1
[2] = Cytotoxicity against human HuH7 cells assessed as growth inhibition after 72 hrs by sulforhodamine B assay; type: functional, cell-based, Huh-7; summary of the method: as §1
[3] = Cytotoxicity against human Hep3B cells assessed as growth inhibition after 72 hrs by sulforhodamine B assay; type: functional, cell-based, Hep 3B2; summary of the method: as §1
[4] = Cytotoxicity against human Mahlavu cells assessed as growth inhibition after 72 hrs by sulforhodamine B assay; type: functional, cell-based; summary of the method: as §1
[5] = Cytotoxicity against human FOCUS cells assessed as growth inhibition after 72 hrs by sulforhodamine B assay; type: functional, cell-based; summary of the method: as §1
HepG2 = experiment: Cytotoxicity against human HepG2 cells assessed as growth inhibition after 72 hrs by sulforhodamine B assay; type: functional, cell-based; summary of the method: as §1
[6] = Cytotoxicity against human SNU475 cells assessed as growth inhibition after 72 hrs by sulforhodamine B assay; type: functional, cell-based, SNU-475; summary of the method: as §1
[7] = Homo sapiens, MCF7, 72 h, read-out: IC50
[8] = Homo sapiens, HCT-116, 72 h, read-out: IC50
[9] = Homo sapiens, Huh-7, 72 h, read-out: IC50
[10] = Homo sapiens, HepG2, 72 h, read-out: IC50

`COc1ccc2cc(C(C)c3nnc4n3N=C(c3ccc(C(F)(F)F)cc3)CS4)ccc2c1` (centres undefined) showed an IC50 (MCF7; [7]) of 6.9 µM, an IC50 [1, 8] of 10.8 µM and an IC50 [2, 9] of 14.8 µM.

In the case of `COc1ccc2cc(C(C)c3nnc4n3N=C(c3ccc(OC(F)(F)F)cc3)CS4)ccc2c1` (centres undefined), the IC50 (MCF7; [7]) is reported as 8.8 µM, the IC50 [1, 8] is reported as 11.7 µM and the IC50 [2, 9] is reported as 16 µM.

With `CC(c1ccc(-c2ccccc2)c(F)c1)c1n[nH]c(=S)n1N` (centres undefined) the IC50 ([3]; hep 3b2) was “Not Active”, the IC50 (MCF7; mcf7) was “Not Active” and the IC50 ([1]; hct-116) was “Not Active”. For the same compound, the IC50 ([4]; mahlavu) was “Not Active”, the IC50 ([5]; focus) was “Not Active” and the IC50 (HepG2; [10]) was 21.4 µM. The IC50 ([6]; snu-475) was “Not Active” and the IC50 [2, 9] was 43.1 µM.

Compound `CC(C)Cc1ccc(C(C)c2nnc3n2N=C(c2ccc(F)cc2)CS3)cc1` (centres undefined) has an IC50 (MCF7; [7]) of 8.9 µM, an IC50 [1, 8] of 12.4 µM and an IC50 [2, 9] of 7.8 µM.

Work on `COc1ccc2cc(C(C)c3nnc4n3N=C(c3ccc(C)cc3)CS4)ccc2c1` (centres undefined) yielded an IC50 (MCF7; [7]) of 11 µM, an IC50 [1, 8] of 10.2 µM and an IC50 [2, 9] of 8.2 µM.

For `COc1ccc2cc(C(C)c3nnc4n3N=C(c3ccc(F)cc3)CS4)ccc2c1` (centres undefined), the IC50 (MCF7; [7]) was 15.8 µM, the IC50 [1, 8] was 13.1 µM and the IC50 [2, 9] was 7 µM.

For `CC(c1ccc(-c2ccccc2)c(F)c1)c1nnc2n1N=C(c1ccccc1)CS2` (centres undefined), the IC50 (MCF7; [7]) was 7.4 µM, the IC50 [1, 8] was 9.7 µM and the IC50 [2, 9] was 6.7 µM.

`COc1ccc2cc(C(C)c3nnc4n3N=C(c3ccc([N+](=O)[O-])cc3)CS4)ccc2c1` (centres undefined) showed an IC50 (MCF7; [7]) of 18.8 µM, an IC50 [1, 8] of 15.1 µM and an IC50 [2, 9] of 14.7 µM.

In the case of `CC[C@@]1(O)C(=O)OCc2c1cc1n(c2=O)Cc2cc3ccccc3nc2-1` [CAMPTOTHECIN], the IC50 ([3]; Homo sapiens, Hep3B, 72 h, read-out: IC50) is reported as < 1 µM, the IC50 (MCF7; [7]) is reported as ≤ 0.1 µM and the IC50 [1, 8] is reported as ≤ 0.1 µM. For the same compound, the IC50 ([4]; Homo sapiens, Mahlavu, 72 h, read-out: IC50) was < 1 µM, the IC50 ([5]; Homo sapiens, FOCUS, 72 h, read-out: IC50) was < 1 µM and the IC50 (HepG2; [10]) was < 1 µM. The IC50 ([6]; Homo sapiens, SNU-475, 72 h, read-out: IC50) was < 1 µM and the IC50 [2, 9] was ≤ 0.1 µM.

With `COc1ccc2cc([C@H](C)C(=O)O)ccc2c1` [NAPROXEN] the IC50 ([3]; hep 3b2) was “Not Active”, the IC50 (MCF7; mcf7) was “Not Active” and the IC50 ([1]; hct-116) was “Not Active”. The IC50 ([4]; mahlavu) was “Not Active”, the IC50 ([5]; focus) was “Not Active” and the IC50 (HepG2; hepg2) was “Not Active”. For the same compound, the IC50 ([6]; snu-475) was “Not Active” and the IC50 ([2]; huh-7) was “Not Active”.

`CC(C)Cc1ccc(C(C)c2nnc3n2N=C(c2ccccc2)CS3)cc1` (centres undefined) showed an IC50 (MCF7; [7]) of 9.7 µM, an IC50 [1, 8] of 7.6 µM and an IC50 [2, 9] of 6.1 µM.

Work on `COc1ccc2cc(C(C)c3nnc4n3N=C(c3ccccc3)CS4)ccc2c1` (centres undefined) yielded an IC50 (MCF7; [7]) of 11.7 µM, an IC50 [1, 8] of 8.9 µM and an IC50 [2, 9] of 5.7 µM.

`CC(c1ccc(-c2ccccc2)c(F)c1)c1nnc2n1N=C(c1ccc(OC(F)(F)F)cc1)CS2` (centres undefined) showed an IC50 (MCF7; [7]) of 4.8 µM, an IC50 [1, 8] of 5.4 µM and an IC50 [2, 9] of 8.4 µM.

`CC(c1ccc(-c2ccccc2)c(F)c1)c1nnc2n1N=C(c1ccc(C(F)(F)F)cc1)CS2` (centres undefined) showed an IC50 (MCF7; [7]) of 4.3 µM, an IC50 [1, 8] of 6.1 µM and an IC50 [2, 9] of 9.4 µM.

For `CC(C)Cc1ccc(C(C)c2nnc3n2N=C(c2ccc(Cl)cc2Cl)CS3)cc1` (centres undefined), the IC50 (MCF7; [7]) was 11.8 µM, the IC50 [1, 8] was 11.1 µM and the IC50 [2, 9] was 7.5 µM.

Compound `COc1ccc2cc(C(C)c3nnc4n3N=C(c3ccc(Cl)cc3)CS4)ccc2c1` (centres undefined) has an IC50 (MCF7; [7]) of 10.1 µM, an IC50 [1, 8] of 8.8 µM and an IC50 [2, 9] of 5.6 µM.

With `CC(C)Cc1ccc(C(C)c2nnc3n2N=C(c2ccc(C(F)(F)F)cc2)CS3)cc1` (centres undefined) the IC50 (MCF7; [7]) was 4.2 µM, the IC50 [1, 8] was 6.5 µM and the IC50 [2, 9] was 8.4 µM.

Work on `CC(C)Cc1ccc(C(C)c2nnc3n2N=C(c2ccc(Cl)cc2)CS3)cc1` (centres undefined) yielded an IC50 (MCF7; [7]) of 8.8 µM, an IC50 [1, 8] of 6.7 µM and an IC50 [2, 9] of 5.7 µM.

For `COc1ccc2cc(C(C)c3nnc4n3N=C(c3ccc(Cl)cc3Cl)CS4)ccc2c1` (centres undefined), the IC50 (MCF7; [7]) was 14.6 µM, the IC50 [1, 8] was 14 µM and the IC50 [2, 9] was 10.7 µM.

In the case of `CC(C)Cc1ccc(C(C)c2nnc3n2N=C(c2ccc([N+](=O)[O-])cc2)CS3)cc1` (centres undefined), the IC50 (MCF7; mcf7) is reported as “Not Active”, the IC50 ([1]; hct-116) is reported as “Not Active” and the IC50 ([2]; huh-7) is reported as “Not Active”.

`Cc1ccc(C2=Nn3c(nnc3C(C)c3ccc(-c4ccccc4)c(F)c3)SC2)cc1` (centres undefined) gave an IC50 (MCF7; [7]) of 5 µM, an IC50 [1, 8] of 4.8 µM and an IC50 [2, 9] of 7.2 µM.

In the case of `COc1ccc2cc(C(C)c3nnc4n3N=C(c3ccc(Br)cc3)CS4)ccc2c1` (centres undefined), the IC50 (MCF7; [7]) is reported as 11.5 µM, the IC50 [1, 8] is reported as 11.7 µM and the IC50 [2, 9] is reported as 9.3 µM.

Compound `COc1ccc(C2=Nn3c(nnc3C(C)c3ccc4cc(OC)ccc4c3)SC2)cc1` (centres undefined) has an IC50 (MCF7; [7]) of 6.6 µM, an IC50 [1, 8] of 6.5 µM and an IC50 [2, 9] of 8.5 µM.
